Rev-erbA mod: Rev-erb alpha (human) modulation | 370,000 tested, 0.79% active | P20393 | Rev-erbα–FITC-DNA binding, fluorescence polarization, 90 min | activity, % at 10 µM;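 active = activity above about 14%, limit read from the data; passing the limit was not always enough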;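 also: 0% = DMSO wells with 35 nM protein and 100% = DMSO wells with 750 nM protein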
Rin1-Abl PPI inh: inhibitors of human Rin1-Abl protein interaction | TR-FRET Rin1/Abl binding, biochemical | inhibition, % at 7.35 µM | 360,000 tested, 0.4% active; in the data active = inhibition above about 5%, passing the limit was not always enough
Target sequence (P00519 whole entry, looked up): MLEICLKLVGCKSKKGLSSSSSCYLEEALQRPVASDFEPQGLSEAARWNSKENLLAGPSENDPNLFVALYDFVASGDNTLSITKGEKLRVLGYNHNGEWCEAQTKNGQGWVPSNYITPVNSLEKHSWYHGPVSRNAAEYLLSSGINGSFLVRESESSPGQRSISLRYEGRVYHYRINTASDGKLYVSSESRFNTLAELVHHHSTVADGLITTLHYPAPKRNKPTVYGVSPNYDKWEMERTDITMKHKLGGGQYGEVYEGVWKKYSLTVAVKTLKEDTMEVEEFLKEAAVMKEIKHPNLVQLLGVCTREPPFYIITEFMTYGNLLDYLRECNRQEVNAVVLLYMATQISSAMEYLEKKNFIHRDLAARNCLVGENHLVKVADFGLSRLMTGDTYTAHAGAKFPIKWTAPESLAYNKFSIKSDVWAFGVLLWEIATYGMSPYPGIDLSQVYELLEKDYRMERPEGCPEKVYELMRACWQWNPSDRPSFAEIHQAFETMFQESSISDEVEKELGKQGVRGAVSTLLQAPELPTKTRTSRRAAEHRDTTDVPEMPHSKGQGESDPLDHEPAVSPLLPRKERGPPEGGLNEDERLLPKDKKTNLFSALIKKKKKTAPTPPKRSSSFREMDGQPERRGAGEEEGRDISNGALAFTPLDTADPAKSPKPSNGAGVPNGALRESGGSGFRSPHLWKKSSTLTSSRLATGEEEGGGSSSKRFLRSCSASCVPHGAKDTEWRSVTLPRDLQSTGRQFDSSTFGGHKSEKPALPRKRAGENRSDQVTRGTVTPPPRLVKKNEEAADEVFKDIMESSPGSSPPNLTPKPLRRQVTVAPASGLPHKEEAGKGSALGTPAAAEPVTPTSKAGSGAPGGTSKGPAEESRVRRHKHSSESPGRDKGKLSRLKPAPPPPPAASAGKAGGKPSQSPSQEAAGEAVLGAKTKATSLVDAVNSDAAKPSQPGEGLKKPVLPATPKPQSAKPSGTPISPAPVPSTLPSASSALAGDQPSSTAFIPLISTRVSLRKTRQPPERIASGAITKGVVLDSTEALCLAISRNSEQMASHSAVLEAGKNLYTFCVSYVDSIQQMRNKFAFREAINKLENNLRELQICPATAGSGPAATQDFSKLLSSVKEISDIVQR
Target sequence (Q13671 whole entry, looked up): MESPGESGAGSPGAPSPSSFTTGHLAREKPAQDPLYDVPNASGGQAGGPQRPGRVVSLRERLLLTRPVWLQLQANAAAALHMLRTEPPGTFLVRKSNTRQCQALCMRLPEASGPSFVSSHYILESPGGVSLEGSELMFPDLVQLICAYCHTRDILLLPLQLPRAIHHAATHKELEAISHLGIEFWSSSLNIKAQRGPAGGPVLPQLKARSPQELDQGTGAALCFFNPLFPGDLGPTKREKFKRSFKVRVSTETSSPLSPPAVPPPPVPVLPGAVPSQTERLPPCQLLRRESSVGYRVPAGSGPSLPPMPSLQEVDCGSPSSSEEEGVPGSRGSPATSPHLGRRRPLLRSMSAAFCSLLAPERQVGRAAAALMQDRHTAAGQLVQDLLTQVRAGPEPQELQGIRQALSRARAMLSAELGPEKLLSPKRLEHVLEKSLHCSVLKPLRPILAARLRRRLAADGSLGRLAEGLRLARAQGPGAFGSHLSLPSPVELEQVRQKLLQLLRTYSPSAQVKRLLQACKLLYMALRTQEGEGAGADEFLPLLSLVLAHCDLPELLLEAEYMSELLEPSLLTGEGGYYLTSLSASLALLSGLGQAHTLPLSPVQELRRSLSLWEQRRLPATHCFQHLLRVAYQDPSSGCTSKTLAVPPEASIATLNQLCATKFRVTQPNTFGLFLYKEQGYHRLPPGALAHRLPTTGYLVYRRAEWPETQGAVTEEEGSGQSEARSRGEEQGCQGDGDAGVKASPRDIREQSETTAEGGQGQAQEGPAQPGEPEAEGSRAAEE
TbMetRS inhib: Trypanosoma brucei MetRS inhibition; 360,000 tested, 0.4% active; AID 624268; inhibition, % at 11.9 µM; purified T. brucei MetRS, ATP depletion, Kinase-Glo luminescence;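 active = inhibition above a per-plate cutoff of the control wells' mean inhibition plus 3 SD, cut at about 5.5% in these data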;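 also: 0% = DMSO wells median and 100% = median of wells with control inhibitor compound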
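Material – parasite MetRS enzyme · Medium – HEPES-MgCl2-KCl buffer plus DTT, spermine, BSA, pyrophosphatase · Reagent – ATP, methionine and E. coli bulk tRNA substrates · Times – 15 min enzyme-compound preincubation, 2 h reaction, 10 min detection, 25 °C · Measured by – luminescence of leftover ATP · Evaluation – percent inhibition relative to median high and low control wells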
PG9 binder: PG9 antibody binding by small molecule | AID 624416 | TR-FRET gp120-PG9 antibody binding | 360,000 tested, 0.43% active | inhibition, % at 6.7 µM; in the data active = inhibition above about 8.5%
TbMetRS confirm: confirmation of Trypanosoma brucei MetRS inhibitors. shares compounds with TbMetRS inhib. inhibition, % at 11.9 µM. T. brucei MetRS enzyme, luminescence (ATP depletion). 1,400 tested, 93% active. AID 624412; in the data active = inhibition above about 7%
Jurkat tox: counter-screen for T. brucei MetRS inhibitors: Jurkat cell cytotoxicity; AID 624413; shares compounds with TbMetRS inhib; inhibition, % at 8.3 µM; 1,400 tested, 12% active; Jurkat cells viability, ATP luminescence; in the data active = inhibition above about 15%;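 also: 0% = vehicle and 100% = reference inhibitor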
Tb MetRS inh FP: orthogonal test for Trypanosoma brucei MetRS inhibitors; shares compounds with TbMetRS inhib; purified T. brucei MetRS, fluorescence polarization; inhibition, % at 11.9 µM; 1,400 tested, 44% active; AID 651607; in the data active = inhibition above about 17%;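 also: 0% = vehicle wells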
* hit, by the source's call; / = no result shown. Sampled rows, rich in hits. Any-hit rate of the full collection: about 1.8%.

SMILES	Rev-erbA mod	Rin1-Abl PPI inh	TbMetRS inhib	PG9 binder	TbMetRS confirm	Jurkat tox	Tb MetRS inh FP
CN[C@@H]1C(OC2[C@H](O[C@H]3[C@H](O)[C@@H](O)[C@H](N=C(N)N)[C@@H](O)[C@@H]3N=C(N)N)O[C@H](C)[C@]2(O)CO)O[C@@H](CO)C(O)C1O (some centres not stated)	-2.1	/	/	/	/	/	/
O=C(Nc1ccc(Cl)cc1)N(Cc1nc2ccccc2c(=O)[nH]1)Cc1cccs1	0.9	-0.2	9.8*	0.2	37.7*	3.0	18.9*
O=C(Cc1ccc(Br)cc1)NNC(=O)Nc1ccc(Cl)cc1	-3.1	-3.7	16.9*	0.8	24.0*	5.4	17.3*
O=C(N=Nc1c(O)[nH]c2ccc(Br)cc12)c1ccccc1-n1cccc1	6.7	-2.4	8.6*	-3.3	26.3*	75.8*	12.5
NS(=O)(=O)c1ccc(CCNc2nn3c(-c4cccc(OC(F)(F)F)c4)cnc3s2)cc1	13.9	-0.9	-0.3	1.5	/	/	/
CC1(C)Cc2nc3sc4c(SCC(=O)O)ncnc4c3cc2CO1	1.1	-13.3	0.2	-2.3	/	/	/
Cc1ccc(NC(=O)COC(=O)C2(c3ccc(Cl)cc3)CCCC2)cc1	2.7	1.0	6.9*	-2.9	12.1*	3.3	11.9
CN(CCC(=O)Nc1ccc(Cl)cc1)Cc1ccccc1	-3.7	-1.8	13.8*	-2.8	30.7*	8.4	15.4
COc1cccc(NC(=O)C(C#N)Cc2ccncc2)c1 (configuration not stated)	-5.1	-2.0	16.4*	-0.5	0.8	2.9	3.1
CO/N=C(/C(=O)N[C@H]1C(=O)N2C(C(=O)O)=C(COC(N)=O)CSC12)c1ccco1 (some centres not stated)	1.0	/	/	/	/	/	/
S=c1nc(C2CC2)[nH]c2ccccc12	1.6	-17.8	2.4	2.6	/	/	/
COCCCN1C(=O)[C@H](CC(=O)N2CCOCC2)[C@]2(C(=O)OC)CCCCC=C12	5.9	/	/	/	/	/	/
Cn1c(COc2ccc(Cl)cc2Cl)nnc1SCC(=O)NCC1CCCO1 (configuration not stated)	-0.5	2.2	6.0*	-1.1	16.6*	-3.2	3.6
COc1ccc2[nH]c(=O)cc(C(=O)O)c2c1	-3.1	2.6	-1.4	-1.3	/	/	/
CS(=O)(=O)N1Cc2cc(C(=O)NCC3CC3)nc(-c3cccc(-c4cccnc4)c3)c2[C@@H]1CCO	-4.6	/	-0.8	-0.9	/	/	/
COP(=O)(OC)C(Nc1cc(Cl)cc(Cl)c1)c1cccc(O)c1 (configuration not stated)	-2.5	2.1	5.7*	2.0	14.5*	-0.6	4.0
COc1ccccc1-c1nnc(SC(C(=O)c2c[nH]c3ccccc23)c2ccccc2)n1C (configuration not stated)	-3.7	-2.4	13.4*	-2.5	35.3*	1.6	11.5
COc1cccc(CC(Cc2nc3ccccc3[nH]2)c2nc3ccccc3[nH]2)c1 (configuration not stated)	0.7	1.3	9.3*	-0.1	12.5*	5.5	4.5
NCCCC(N)C(=O)O (configuration not stated)	0.2	/	/	/	/	/	/
COc1ccc(C(=O)N/C(=C\c2ccc3c(c2)OCO3)C(=O)NCCc2nc3ccccc3[nH]2)cc1	-0.8	-5.6	6.9*	1.3	11.2*	0.9	6.8
Cc1cc2ccccc2nc1SCC(=O)NC1CCCCC1	4.2	-7.8	0.9	5.8	/	/	/
NS(=O)(=O)c1ccc(CCNC(=O)c2cc(-c3cc(Cl)ccc3O)n[nH]2)cc1	-0.2	-5.8	31.8*	0.6	37.5*	13.9	35.6*
CCOC(=O)c1cccc(NC(=O)Cn2c(CC(=O)NC)nc3ccccc32)c1	-3.4	1.9	79.4*	-1.1	87.7*	5.5	71.4*
Cc1ccc2nc(C)c(CN3CCN(c4ccc([N+](=O)[O-])cc4Cl)CC3)n2c1	10.0	-5.6	25.8*	-1.2	44.5*	46.9*	24.8*
O=C(N=Nc1c(O)[nH]c2ccc(Br)cc12)c1ccco1	-0.9	-1.9	0.4	-3.7	/	/	/
SMILES	Rev-erbA mod	Rin1-Abl PPI inh	TbMetRS inhib	PG9 binder	TbMetRS confirm	Jurkat tox	Tb MetRS inh FP
Cc1cc(OCc2cc(C(=O)NC(C)c3c(C)nn(C)c3C)no2)cc(C)c1Cl (configuration not stated)	3.9	-1.2	-0.5	-0.5	/	/	/
Cc1ccc2nc(-c3ccc(SCC(=O)O)nc3)[nH]c2c1	2.5	-0.4	10.2*	3.3	21.4*	-3.0	4.5
Cc1cc(C)cc(Cn2c3ccc(NC(=S)NCc4ccccc4F)cc3c(=O)n2C)c1	8.7	-4.2	8.5*	0.4	33.3*	-7.2	15.8
Cc1cc(Cl)ccc1OCc1nnc2n1CCCCC2	3.2	0.5	9.4*	-1.6	20.2*	0.1	8.5
Nc1ncc(Br)cc1S(=O)(=O)NCCC(=O)Nc1cccc(Cl)c1	-3.1	3.5	10.5*	-2.1	17.2*	0.2	8.6
CC(=O)CSc1ccc(-c2nc3ccccc3[nH]2)cn1	-5.8	1.5	1.4	-3.8	/	/	/
O=C(Cc1ccc(Cl)c(Cl)c1)Nc1cccc(S(=O)(=O)N2CCOCC2)c1	6.7	-2.0	58.8*	1.6	76.5*	0.3	65.0*
O=C(NCCC1CCCCN1S(=O)(=O)c1ccccc1)C(=O)NCc1ccccn1 (configuration not stated)	-2.3	2.0	-0.3	1.5	/	/	/
FC(F)Oc1ccc(NC(=S)NCc2nc3ccccc3[nH]2)cc1	2.0	-0.7	55.4*	0.1	64.6*	9.0	39.6*
O=C(CSc1ccc(-c2nc3ccccc3[nH]2)cn1)Nc1ccc(S(=O)(=O)N2CCCC2)cc1	-0.5	-2.2	29.6*	-1.2	33.0*	7.7	31.1*
Cc1ccccc1-c1nsc(SCC(=O)NCc2ccc3c(c2)OCO3)n1	2.0	-7.0	-0.8	3.0	/	/	/
COC(=O)C[C@@H]1CC[C@H]2[C@@H](COc3ccc(NC(=O)c4cc(C)on4)cc3C(=O)N2C)O1	-4.5	/	/	/	/	/	/
O=C(Cn1c(CC(=O)N2CCOCC2)nc2ccccc21)Nc1ccc2c(c1)OC(F)(F)O2	-0.1	3.0	25.4*	1.5	40.8*	8.6	19.6*
Oc1cccc(/C=N/N2CCCCC2)c1O	-1.0	1.9	-1.0	-1.1	/	/	/
CCOc1ccc(S(=O)(=O)c2c[nH]c3ccccc3c2=O)cc1	-2.8	0.4	12.8*	-0.5	24.2*	1.4	6.2
CSc1nc2ccccc2n1CC(=O)Nc1cc(C(F)(F)F)ccc1N1CCOCC1	-9.9	-1.8	12.9*	0.7	20.8*	11.8	11.3
CCCCn1c(=O)[nH]c(=O)c2c1nc(-c1ccc(-c3ccccc3)cc1)n2C	20.3	1.0	-0.5	-1.5	/	/	/
COc1ccc(NS(=O)(=O)CC(C)C)c(OC)c1	-0.5	0.4	-0.4	-0.9	/	/	/
CCOC(=O)C1(C)CCCN(C(=O)c2cc(C)on2)C1 (configuration not stated)	-5.0	-2.8	-0.3	0.5	/	/	/
Clc1ccccc1-c1ccc2ncnc(NCc3ccc4c(c3)OCO4)c2c1	-0.3	1.4	26.1*	-2.1	32.2*	-1.9	21.9*
O=c1[nH]c(CSc2ncc(C(F)(F)F)cc2Cl)nc2ccccc12	3.0	-1.8	53.2*	-2.4	76.8*	11.0	54.1*
Cc1nc2ccccc2n(CC(=O)Nc2cc(Cl)cc(Cl)c2)c1=O	5.5	-2.9	5.8*	1.3	11.0*	-4.0	6.8
CC/C(=N/O)C(=O)c1ccc(Br)cc1	-4.4	-3.8	6.2*	-3.6	18.9*	-2.8	10.6

Screening data deposited in PubChem by several laboratories.
